Values belong to the molecule of their own block, whether it stands above or below them.
Key:
[1] = The Kel value in female wistar rat at 100 mg/kg, p.o. dose; type: ADME, organism-based; parameters: dose 100 mg/kg, route oral; settings: in vivo, po
Procedure, shortened: (§1)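 Wistar rats, 200–225 g, fasted 12 h with free access to water and fed 3 h after dosing. Single dose of 100 mg/kg p.o. given as a 0.5% CMC suspension. Retro-orbital blood, 0.4 mL, taken into heparinized tubes at several time points. Plasma drug measured by HPLC with fluorescence detection on a C18 column. Parameters from noncompartmental analysis, AUC by trapezoidal rule. Four rats per group, mean ± SD.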

[2] = tested on: Rattus norvegicus; test: (§2) The AUC(0-infinitive) value in female wistar rat at 100 mg/kg, p.o. dose; type: ADME, organism-based; parameters: time infinity, dose 100 mg/kg, route oral; settings: in vivo, po; procedure, shortened: as §1
[3] = The Tmax value in female wistar rat at 100 mg/kg, p.o. dose; type: ADME, organism-based; parameters: dose 100 mg/kg, route oral; settings: in vivo, po; procedure, shortened: as §1
[4] = tested on: Rattus norvegicus; test: The AUC(0-t)value in female wistar rat at 100 mg/kg, p.o. dose […]; type: ADME, organism-based; parameters: dose 100 mg/kg, route oral; settings: in vivo, po
[5] = tested on: Mus musculus; test: The compound was tested for percent reduction in plasma glucose after 6 days of treatment at a dose of 200 mg/kg/day (oral gavage) in mice; type: functional
Procedure, shortened: (§3)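 Male C57BL/KsJ-db/db mice, 8 weeks old, chow ad libitum, grouped by similar starting plasma glucose (n = 4–6 per group). Dosed orally by gavage in 0.5% CMC vehicle (10 mL/kg) daily for 6 days. Retro-orbital blood taken 1 h post-dose on days 0 and 6. Plasma glucose and triglyceride measured with kits. % reduction = {1−[(TT/OT)/(TC/OC)]}×100 versus vehicle controls, mean ± SE.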

[6] = The Cmax value in female wistar rat at 100 mg/kg, p.o. dose; type: ADME, organism-based; parameters: dose 100 mg/kg, route oral; settings: in vivo, po; procedure, shortened: as §1
[7] = tested on: Mus musculus; test: The compound was tested for percent reduction in plasma glucose after 6 days of treatment at 30 mg/kg/day in mice; type: functional; procedure, shortened: as §3
[8] = tested on: Mus musculus; test: The compound was tested for percent reduction in plasma triglyceride after 6 days of treatment at 30 mg/kg/day in mice; type: functional; procedure, shortened: as §3
[9] = tested on: Mus musculus; test: The compounds(3:7) were tested for percent reduction in plasma glucose after 6 days of treatment at 200 mg/kg/day(oral gavage) in mice; type: functional; procedure, shortened: as §3
[10] = tested on: Mus musculus; test: The compounds(21:4) were tested for percent reduction in plasma glucose after 6 days of treatment at 200 mg/kg/day(oral gavage) in mice; type: functional; procedure, shortened: as §3
[11] = tested on: Mus musculus; test: The compound was tested for percent reduction in plasma glucose after 6 days of treatment at a dose of 100 mg/kg/day (oral gavage) in mice; type: functional; procedure, shortened: as §3
[12] = tested on: Mus musculus; test: The compound was tested for percent reduction in plasma triglyceride after 6 days of treatment at 100 mg/kg/day in mice; type: functional; procedure, shortened: as §3
[13] = tested on: Rattus norvegicus; test: (§4) The AUC(0-t)value in female wistar rat at 100 mg/kg, p.o. dose; type: ADME, organism-based; parameters: dose 100 mg/kg, route oral; unit not given here; settings: in vivo, po; procedure, shortened: as §1
[14] = The Kel value in male wistar rat at 100 mg/kg, p.o. dose; type: ADME, organism-based; parameters: dose 100 mg/kg, route oral; settings: in vivo, po; procedure, shortened: as §1
[15] = tested on: Rattus norvegicus; test: as §2; type: ADME, organism-based; parameters: time infinity, dose 100 mg/kg, route oral; unit not given here; settings: in vivo, po; procedure, shortened: as §1
[16] = tested on: Rattus norvegicus; test: The AUC(0-t)value in male wistar rat at 100 mg/kg, p.o. dose; type: ADME, organism-based; parameters: dose 100 mg/kg, route oral; settings: in vivo, po; procedure, shortened: as §1
[17] = tested on: Mus musculus; test: The compound was tested for percent reduction in plasma glucose after 6 days of treatment at a dose of 100 mg/kg/day in mice; type: functional; procedure, shortened: as §3
[18] = target: T1, Peroxisome proliferator-activated receptor alpha (Homo sapiens) (UniProt Q07869); test: Fold activation against Peroxisome proliferator activated receptor alpha (50 uM)
T1 sequence (whole entry): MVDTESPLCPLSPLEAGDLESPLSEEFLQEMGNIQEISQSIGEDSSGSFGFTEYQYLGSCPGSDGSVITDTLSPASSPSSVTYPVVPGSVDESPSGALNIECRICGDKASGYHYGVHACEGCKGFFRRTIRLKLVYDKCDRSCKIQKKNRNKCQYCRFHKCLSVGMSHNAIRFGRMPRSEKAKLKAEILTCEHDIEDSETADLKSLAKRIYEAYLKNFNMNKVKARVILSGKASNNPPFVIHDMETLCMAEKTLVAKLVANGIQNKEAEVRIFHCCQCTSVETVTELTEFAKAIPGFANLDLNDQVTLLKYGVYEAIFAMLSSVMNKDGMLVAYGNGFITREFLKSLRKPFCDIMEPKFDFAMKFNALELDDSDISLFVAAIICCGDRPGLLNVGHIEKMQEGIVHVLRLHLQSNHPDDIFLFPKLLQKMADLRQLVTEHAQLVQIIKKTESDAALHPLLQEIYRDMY
Procedure, shortened: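 GAL4 fusion of human PPARα LBD (aa 167–468) with a GAL4-response-element luciferase reporter, transiently transfected into HEK-293 cells. Cells kept in DMEM with 10% delipidated serum, seeded 43 h post-transfection, then treated at 50 μM. DMSO (1:1000) served as blank. Luciferase read as fold activation over untreated cells. Mean of three to four experiments.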

[19] = The Cmax value in male wistar rat at 100 mg/kg, p.o. dose; type: ADME, organism-based; parameters: dose 100 mg/kg, route oral; settings: in vivo, po; procedure, shortened: as §1
[20] = tested on: Mus musculus; test: The compound was tested for percent reduction in plasma triglyceride after 6 days of treatment at a dose of 100 mg/kg/day in mice; type: functional; procedure, shortened: as §3
[21] = The half life value in female wistar rat at 100 mg/kg, p.o. dose; type: ADME, organism-based; parameters: dose 100 mg/kg, route oral; settings: in vivo, po; procedure, shortened: as §1
[22] = The Tmax value in male wistar rat at 100 mg/kg, p.o. dose; type: ADME, organism-based; parameters: dose 100 mg/kg, route oral; settings: in vivo, po; procedure, shortened: as §1
[23] = The half life value in male wistar rat at 100 mg/kg, p.o. dose; type: ADME, organism-based; parameters: dose 100 mg/kg, route oral; settings: in vivo, po; procedure, shortened: as §1
[24] = tested on: Rattus norvegicus; test: The AUC(0-infinitive) value in male wistar rat at 100 mg/kg, p.o. dose; type: ADME, organism-based; parameters: time infinity, dose 100 mg/kg, route oral; settings: in vivo, po; procedure, shortened: as §1
[25] = tested on: Mus musculus; test: The compound was tested for percent reduction in plasma triglyceride after 6 days of treatment at a dose of 100 mg/kg/day (oral gavage) in mice; type: functional; procedure, shortened: as §3
[26] = tested on: Rattus norvegicus; test: as §4; type: ADME, organism-based; parameters: dose 100 mg/kg, route oral; settings: in vivo, po; procedure, shortened: as §1
[27] = tested on: Mus musculus; test: The compound was tested for percent reduction in plasma triglyceride after 6 days of treatment at 30 mg/kg/day; type: functional; procedure, shortened: as §3
[28] = tested on: Mus musculus; test: The compound was tested for percent reduction in plasma triglyceride after 6 days of treatment at a dose of 200 mg/kg/day (oral gavage) in mice; type: functional; procedure, shortened: as §3

k el [1]: 0.000106 s⁻¹
AUC [2]: 44.94 µg/h/mL
Tmax [3]: 1.38 h
AUC [4]: 44.2 µg/h/mL
Cmax [6]: 9920 ng/mL
SMILES: Cc1c(C)c2c(c(C)c1O)CCC(C)(CN(C)CCOc1ccc(/C=C3\SC(=O)NC3=O)cc1)O2 (configuration not stated)
Reduction [5]: 36%

SMILES: Cc1c(C)c2c(c(C)c1OCc1ccccc1)CCC(C)(CN1CCC[C@H]1COc1ccc(CC3SC(=O)[N-]C3=O)cc1)O2.[Na+] (some centres not stated)
Reduction [7]: 36%
Reduction [8]: 66%

SMILES: Cc1c(C)c2c(c(C)c1OCc1ccccc1)CCC(C)(CN1CCC[C@@H](Oc3ccc(/C=C4\SC(=O)NC4=O)cc3)C1)O2.Cc1c(C)c2c(c(C)c1OCc1ccccc1)CCC(C)(CN1CCC[C@H]1COc1ccc(/C=C3\SC(=O)NC3=O)cc1)O2 (some centres not stated)
Reduction [9]: 53%
Reduction [10]: 52%

SMILES: Cc1c(C)c2c(c(C)c1OCc1ccccc1)CCC(C)(CN1CCC[C@H]1COc1ccc(/C=C3\SC(=O)[N-]C3=O)cc1)O2.[Na+] (some centres not stated)
Reduction [7]: 8%
Reduction [8]: 58%

SMILES: Cc1c(C)c2c(c(C)c1OCc1ccccc1)CCC(C)(CN1CCC[C@@H](Oc3ccc(/C=C4\SC(=O)NC4=O)cc3)C1)O2 (some centres not stated)
Reduction [11]: 5%
Reduction [12]: 24%

AUC [13]: 15.83
k el [14]: 3.33e-05 s⁻¹
AUC [15]: 29.76
AUC [16]: 14.26 µg/h/mL
k el [1]: 2.22e-05 s⁻¹
Fold activation [18]: 1.79
Cmax [19]: 2170 ng/mL
Tmax [3]: 3.33 h
half-life [21]: 9.27 h
Tmax [22]: 4.33 h
Cmax [6]: 1830 ng/mL
half-life [23]: 5.78 h
AUC [24]: 21.02 µg/h/mL
SMILES: Cc1c(C)c2c(c(C)c1OCc1ccccc1)CCC(C)(COc1ccc(CC3SC(=O)NC3=O)cc1)O2 (configuration not stated)
Reduction [17]: 64%
Reduction [20]: 34%

SMILES: Cc1c(C)c2c(c(C)c1O)CCC(C)(CN(C)CCOc1ccc(CC3SC(=O)NC3=O)cc1)O2 (configuration not stated)
Reduction [5]: 3%

AUC [13]: 14.4
AUC [15]: 18.5
k el [1]: 1.94e-05 s⁻¹
Fold activation [18]: 0.67
Tmax [3]: 4.33 h
half-life [21]: 10.4 h
Cmax [6]: 1090 ng/mL
SMILES: Cc1c(C)c2c(c(C)c1OCc1ccccc1)CCC(C)(COc1ccc(/C=C3\SC(=O)NC3=O)cc1)O2 (configuration not stated)
Reduction [11]: 39%
Reduction [25]: 38%

SMILES: Cc1c(C)c2c(c(C)c1O)CCC(C)(CN1CCC[C@H]1COc1ccc(/C=C3\SC(=O)NC3=O)cc1)O2 (some centres not stated)
Reduction [11]: 37%
Reduction [12]: 36%

k el [1]: 4.17e-05 s⁻¹
AUC [26]: 27.47 µg/h/mL
AUC [2]: 34.49 µg/h/mL
Tmax [3]: 3.25 h
half-life [21]: 4.87 h
Cmax [6]: 4120 ng/mL
SMILES: Cc1c(C)c2c(c(C)c1OCc1ccccc1)CCC(C)(CN(C)CCOc1ccc(/C=C3\SC(=O)NC3=O)cc1)O2 (configuration not stated)
Reduction [5]: 45%

AUC [13]: 2.44
AUC [15]: 3.12
k el [1]: 6.94e-05 s⁻¹
Fold activation [18]: 0.58
Tmax [3]: 1.75 h
half-life [21]: 2.82 h
Cmax [6]: 680 ng/mL
SMILES: Cc1c(C)c2c(c(C)c1O)CCC(C)(COc1ccc(/C=C3\SC(=O)NC3=O)cc1)O2 (configuration not stated)
Reduction [11]: 62%
Reduction [25]: 26%

SMILES: Cc1c(C)c2c(c(C)c1OCc1ccccc1)CCC(C)(CN1CCC[C@H]1COc1ccc(/C=C3\SC(=O)NC3=O)cc1)O2 (some centres not stated)
Reduction [11]: 68%
Reduction [27]: 26%
Reduction [7]: 41%

SMILES: Cc1c(C)c2c(c(C)c1OCc1ccccc1)CCC(C)(CN1CCC[C@H]1COc1ccc(CC3SC(=O)NC3=O)cc1)O2 (some centres not stated)
Reduction [11]: 26%
Reduction [7]: 23%

SMILES: Cc1c(C)c2c(c(C)c1OCc1ccccc1)CCC(C)(CN1CCC[C@H]1COc1ccc(CC3SC(=O)NC3=O)cc1)O2.Cl (some centres not stated)
Reduction [7]: 12%

k el [14]: 5.28e-05 s⁻¹
AUC [16]: 5.09 µg/h/mL
Cmax [19]: 770 ng/mL
Tmax [22]: 2 h
half-life [23]: 3.9 h
AUC [24]: 5.68 µg/h/mL
SMILES: Cc1c(C)c2c(c(C)c1O)CCC(C)(COc1ccc(CC3SC(=O)NC3=O)cc1)O2 (configuration not stated) [TROGLITAZONE]
Reduction [17]: 26%
Reduction [5]: 24%
Reduction [28]: 50%
